# pEC50: −log10 of the molar value.
# Key:
# [1] = molecular target: T1, Adenosine receptor A1 (Homo sapiens) (UniProt P30542); experiment: Percent remaining of radioligand [3H]DPCPX binding to human adenosine A1 receptor at 10 uM
# T1 sequence (whole entry): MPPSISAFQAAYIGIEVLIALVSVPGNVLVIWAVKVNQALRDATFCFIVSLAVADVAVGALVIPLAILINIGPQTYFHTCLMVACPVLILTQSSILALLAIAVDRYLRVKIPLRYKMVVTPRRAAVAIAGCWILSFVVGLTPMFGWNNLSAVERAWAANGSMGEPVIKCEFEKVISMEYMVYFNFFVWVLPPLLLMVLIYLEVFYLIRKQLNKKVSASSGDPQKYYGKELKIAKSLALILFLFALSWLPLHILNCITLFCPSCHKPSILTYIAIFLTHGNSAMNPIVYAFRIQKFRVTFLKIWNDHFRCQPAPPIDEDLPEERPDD
# Method in brief: (§1)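 CHO human A1 receptor membranes (40 μg protein, 2 IU/mL adenosine deaminase) incubated 60 min at 25 °C in Tris-HCl with ~1.6 nM [3H]DPCPX and a fixed compound concentration. Nonspecific binding defined with 10 μM CPA. Filtration on GF/B, scintillation counting. Reported as % specific binding remaining (control 100%, nonspecific 0%). Means of 2–3 experiments in duplicate.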
# [2] = molecular target: T1, Adenosine receptor A1 (Homo sapiens); experiment: Percent remaining of radioligand [3H]CCPA binding to human adenosine A1 receptor at 10 uM
# Method in brief: (§2)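 Radioligand displacement: CHO human A1 receptor membranes (40 μg protein, 2 IU/mL adenosine deaminase) with ~1.0 nM [3H]CCPA plus fixed or increasing compound, 60 min at 25 °C in Tris-HCl. Nonspecific binding defined with 10 μM DPCPX. Ice-cold dilution, GF/B filtration, scintillation counting. Results as % specific binding, control 100%. Means of 2–3 experiments in duplicate.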
# [3] = molecular target: T1, Adenosine receptor A1 (Homo sapiens); experiment: Percent remaining of radioligand [3H]DPCPX binding to human adenosine A1 receptor at 1 uM; method in brief: as §1
# Adenosine receptor A1 [4] = molecular target: T2, Adenosine receptor A1 (Homo sapiens, UniProt P30542); experiment: Effective concentration for displacement of [3H]-CCPA from human adenosine A1 receptor after 60 min; method in brief: as §2
# T2 sequence (P30542 whole entry): T1 sequence (whole entry)
# Adenosine receptor A1 [5] = molecular target: T2, Adenosine receptor A1; experiment: Effective concentration for displacement of [3H]CCPA from human A1 adenosine receptor after 60 min; method in brief: as §2
# [6] = molecular target: T1, Adenosine receptor A1 (Homo sapiens); experiment: Association constant for [3H]DPCPX binding to human adenosine A1 receptor plus or minus compound (10 uM); appt1/2 = 3.85 min
# Method in brief: (§3)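 Membranes from CHO cells expressing recombinant human A1 receptor (40 μg protein) preincubated 30 min at 25 °C with compound. Association started by adding [3H]DPCPX (0.34–0.36 nM), stopped at time points by rapid dilution, then filtered on GF/B and washed with ice-cold buffer. Membranes carry 2 IU/mL adenosine deaminase.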
# [7] = molecular target: T1, Adenosine receptor A1 (Homo sapiens); experiment: Dissociation constant for [3H]DPCPX binding to human adenosine A1 receptor plus or minus compound (10 uM); t1/2 = 6.61 min
# [8] = molecular target: T1, Adenosine receptor A1 (Homo sapiens); experiment: Dissociation constant for [3H]-CCPA binding to human adenosine A1 receptor plus or minus compound (10 uM); t1/2 = 5.37 min
# [9] = molecular target: T1, Adenosine receptor A1 (Homo sapiens); experiment: Association constant for [3H]DPCPX binding to human Adenosine A1 receptor plus or minus compound (7 uM); appt1/2 = 1.77 min.; method in brief: as §3
# [10] = molecular target: T1, Adenosine receptor A1 (Homo sapiens); experiment: Dissociation constant for [3H]CCPA binding to human adenosine A1 receptor plus or minus compound (7 uM); t1/2 = 6.48 min.
# [11] = molecular target: T1, Adenosine receptor A1 (Homo sapiens); experiment: Dissociation constant for [3H]DPCPX binding to human adenosine A1 receptor plus or minus compound (7 uM); t1/2 = 5.27 min.
Structure (SMILES),Remaining [1] [%],Remaining [2] [%],Remaining [3] [%],also measured
C/N=c1\nc(-c2ccccc2)n(-c2ccc(C)cc2)s1,123,31,99,
CC/N=c1\nc(-c2ccc(C)cc2)n(-c2ccc(C)cc2)s1,61,32,100,pEC50 (Adenosine receptor A1 [4]): 5.80
C/N=c1\nc(-c2ccc(Cl)cc2)n(-c2ccc(Cl)cc2)s1,119,20,93,
C/N=c1\nc(-c2ccccc2)n(-c2ccccc2)s1,149,10,104,kon [6]: 3.5e+06 M⁻¹ s⁻¹; pEC50 (Adenosine receptor A1 [4]): 5.55; k off [7]: 0.00184 s⁻¹; k off [8]: 0.00217 s⁻¹
C/N=c1\nc(-c2ccccc2)n(-c2ccc(OC)cc2)s1,132,24,103,kon [9]: 1.98e+07 M⁻¹ s⁻¹; k off [10]: 0.00184 s⁻¹; pEC50 (Adenosine receptor A1 [4]): 5.62; k off [11]: 0.00217 s⁻¹
C/N=c1\nc(-c2ccc(OC)cc2)n(-c2ccccc2)s1,114,35,100,
C/N=c1\nc(-c2ccc(C)cc2)n(-c2ccc(C)cc2)s1,97,20,104,
CC/N=c1\nc(-c2ccc(Cl)cc2)n(-c2ccc(Cl)cc2)s1,84,24,95,
Cc1sc(N)c(C(=O)c2cccc(C(F)(F)F)c2)c1C,68,225,87,

# More lines, main results first:
Remaining [1] [%],Remaining [2] [%],Remaining [3] [%],Structure (SMILES),also measured
90,35,100,CC/N=c1\nc(-c2ccccc2)n(-c2ccc(Cl)c(Cl)c2)s1,
120,24,103,CC/N=c1\nc(-c2ccccc2)n(-c2ccc(OC)cc2)s1,
109,5,99,C/N=c1\nc(-c2ccccc2)n(-c2cccc(C)c2)s1,pEC50 (Adenosine receptor A1 [5]): 6.19
114,6,103,CC/N=c1\nc(-c2ccccc2)n(-c2ccccc2)s1,
126,33,94,C/N=c1\nc(-c2ccccc2)n(-c2ccc(Cl)cc2)s1,
108,35,96,C/N=c1\nc(-c2ccccc2)n(-c2cccc(Cl)c2)s1,
109,30,104,CC/N=c1\nc(-c2ccccc2)n(-c2ccc(Cl)cc2)s1,
105,28,101,CC/N=c1\nc(-c2ccccc2)n(-c2ccc(C)cc2)s1,
86,39,101,CC/N=c1\nc(-c2ccccc2)n(-c2cccc(Cl)c2)s1,
119,15,106,C/N=c1\nc(-c2ccc(Cl)cc2)n(-c2ccccc2)s1,
111,33,94,C/N=c1\nc(-c2ccccc2)n(-c2ccc(Cl)c(Cl)c2)s1,
75,6,98,CC/N=c1\nc(-c2ccccc2)n(-c2cccc(C)c2)s1,
93,36,96,C/N=c1\nc(-c2cccc(Cl)c2)n(-c2cccc(Cl)c2)s1,

# — ChEMBL document CHEMBL1148397, “Synthesis and biological evaluation of 2,3,5-substituted [1,2,4]thiadiazoles as allosteric modulators of adenosine receptors” (J Med Chem, 2004)
